Legend:
B16 [1] = experiment: Treated over control values(T/C) were measured at day 25 by B16 melanoma syngraft assay at 2 mg/kg/day on day 1 after sc tumor implantation of 10 E(5) cells; type: functional, Mus musculus; conditions: route subcutaneous
How it was run: (§1)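 B16 melanoma syngraft in C57/bl mice, 10^5 cells implanted subcutaneously in the front flank on day 0. T/C recorded at day 25. Toxic means early lethality, or ≥50% lethality before any control deaths.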

Nucleic Acid = experiment: % of DNA reductive alkylation determined by catalytic reduction of aziridinyl quinones in presence of 600 bp calf thymus DNA; type: functional; set-up: concentration or dose not given beside the values; conditions: Bos taurus
How it was run: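 Calf thymus DNA (1-2 mg, sonicated to ~600 bp) in 0.05 M Tris pH 7.4 with Pd/C, quinone added at 5:1 base pair equivalents in DMSO. Degassed under argon, H2-purged 10 min, argon-purged, then 30 °C for 24 h anaerobically. Catalyst filtered off, DNA ethanol-precipitated twice, and alkylation quantified by absorbance at 550 nm (ε 800 M-1 cm-1).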

[2] = target: NAD(P)H dehydrogenase [quinone] 1 (Homo sapiens) (UniProt P15559); experiment: The substrate specificity obtained from the ratio of Vmax to KM for human DT-diaphorase (from non-small-cell lung NCI-H460 cell line); type: cell-based
Chain of NAD(P)H dehydrogenase [quinone] 1 (Homo sapiens) (P15559 whole entry): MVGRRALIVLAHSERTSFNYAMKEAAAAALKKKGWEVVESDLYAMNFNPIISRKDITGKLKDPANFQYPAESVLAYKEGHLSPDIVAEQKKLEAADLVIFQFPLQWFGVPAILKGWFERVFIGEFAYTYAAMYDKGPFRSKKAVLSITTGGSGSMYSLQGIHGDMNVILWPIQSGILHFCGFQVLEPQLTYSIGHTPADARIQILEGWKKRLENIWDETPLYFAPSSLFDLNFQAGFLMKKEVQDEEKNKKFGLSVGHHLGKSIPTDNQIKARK
How it was run: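 Recombinant human DT-diaphorase (from NCI-H460) at 1.4 × 10^-9 M final with 0.3 mM NADH in Tris buffer, quinone 1.3 × 10-6 to 6.7 × 10^-5 M final from a 4.0 mM DMSO stock. Both parts argon-purged 20 min and held at 30 °C 10 min, then mixed.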

NCI-H460 [3] = experiment: Concentration of the drug required for 50% growth inhibition against NSC (non small cell) H460 cell line.; type: functional; conditions: Homo sapiens
B16 [4] = experiment: Treated over control values(T/C) were measured at day 25 by B16 melanoma syngraft assay at 3 mg/kg/day on day 5 after sc tumor implantation of 10 E(5) cells; type: functional, Mus musculus; conditions: route subcutaneous; how it was run: as §1
NCI-H460 [5] = experiment: Concentration required for 50% cell kill. against NSC H460 cell line.; type: functional; conditions: Homo sapiens; for CC50: read-out: Log LC50 (the source's name) (converted)
B16 [6] = experiment: Treated over control values(T/C) were measured at day 25 by B16 melanoma syngraft assay at 5 mg/kg/day on day 9 after sc tumor implantation of 10 E(5) cells; type: functional, Mus musculus; conditions: route subcutaneous; how it was run: as §1
[7] = test system: Panel NCI-60 (60 carcinoma cell lines); experiment: Cancer specificity was measured from the +/- value under average log LC50 60-cell line.; type: functional; conditions: Homo sapiens, read-out: Average log LC50 (converted)
NCI-H460 [8] = experiment: Concentration of the drug required for total growth inhibition against NSC H460 cell line.; type: functional; conditions: Homo sapiens, read-out: Log TGI (converted)
NCI-H460 [9] = experiment: Concentration required for 50% growth inhibition against NSC (non small cell) H460 cell line.; type: functional; conditions: Homo sapiens
NCI-H460 [10] = experiment: Concentration required for total growth inhibition against NSC H460 cell line.; type: functional; conditions: Homo sapiens, read-out: Log TGI (converted)
[11] = test system: Panel NCI-60 (60 carcinoma cell lines); experiment: Cancer specificity was measured from the +/- value under average log LC50 60-cell line; type: functional; conditions: Homo sapiens, read-out: Average log LC50 (converted)
NCI-H460 [12] = experiment: Concentration required for 50% cell kill against NSC H460 cell line.; type: functional; conditions: Homo sapiens, read-out: Log LC50 (the source's name) (converted)
[13] = test system: Panel NCI-60 (60 carcinoma cell lines); experiment: Cancer specificity was measured from the +/- value under average log LC50 NCI 60-cell line.; type: functional; conditions: Homo sapiens, read-out: Average log LC50 (converted)

Compound | Activity (B16 [1]) [%] | Activity (Nucleic Acid) [%] | Ratio [2] | GI50 (NCI-H460 [3]) [nM] | Activity (B16 [4]) [%] | Activity (B16 [6]) [%] | LC50 [7] [nM] | TGI (NCI-H460 [8]) [nM] | further results
Cn1c(CO)c(CO)c2c1C(=O)C=C(N1CC1)C2=O | >50 | 3.8 | 302000 | 10 | >50 | >50 | 4470 | 10 | LC50 (NCI-H460 [5]): 10 nM
CC(=O)OC1CCc2c3c(n(C(C)=O)c21)C(=O)C(C)=C(N1CC1)C3=O (stereo not given) |  | 1.2 | 132000 |  |  |  |  |  | 
CC(=O)OCc1[nH]c2c(c1COC(C)=O)C(=O)C(C)=C(N1CC1)C2=O | 74 | 37 | 158000 | 35.5 | >50 | >50 | 30200 | 178 | CC50 (NCI-H460 [5]): 603 nM
CCOC(=O)c1[nH]c2c(c1CO)C(=O)C(N1CC1)=CC2=O |  | 37 | 4.3e+06 | 10 |  |  | 1620 | 100 | LC50 (NCI-H460 [5]): 631 nM
CC1=C(N2CC2)C(=O)c2c([nH]c(CO)c2CO)C1=O | 36 | 2 | 81500 | 10 | >50 | >50 | 2880 | 32.4 | LC50 (NCI-H460 [5]): 1170 nM
CC1=C(N2CC2)C(=O)c2c([nH]c(C)c2C)C1=O | 10 |  |  |  | 60 | >50 |  |  | 
CC(=O)OCc1[nH]c2c(c1COC(C)=O)C(=O)C(N1CC1)=CC2=O |  | 43 | 172000 |  |  |  |  |  | 
CC1=C(N2CC2)C(=O)c2[nH]c(CO)c(CO)c2C1=O | 54 | 4 | 106000 |  | >50 | >50 |  |  | 
CC1=C(N2CC2)C(=O)c2c(c(CO)c(CO)n2C)C1=O |  | 0 | 41700 |  |  | >50 |  |  | GI50 (NCI-H460 [9]): 38.9 nM; TGI (NCI-H460 [10]): 219 nM
O=C1C(N2CC2)=CC(=O)c2c1[nH]c1c2CCC1O (stereo not given) |  | 30 | 128000 | 7.24 |  |  | 2570 | 57.5 | CC50 (NCI-H460 [5]): 1780 nM
CCOC(=O)c1[nH]c2c(c1CO)C(=O)C=C(N1CC1)C2=O |  | 2.2 |  | 1580 |  |  |  | 4070 | CC50 [11]: 4790 nM
O=C1C=C(N2CC2)C(=O)c2c1[nH]c1c2CCC1O (stereo not given) |  | 22.5 | 405000 |  |  |  |  |  | GI50 (NCI-H460 [9]): 10 nM; TGI (NCI-H460 [10]): 102 nM; CC50 (NCI-H460 [12]): 295 nM; CC50 [13]: 2190 nM
CC(=O)OCc1[nH]c2c(c1C)C(=O)C(N1CC1)=C(C)C2=O | 47 |  |  |  | >50 | >50 |  |  | 
O=C1C(N2CC2)=CC(=O)c2c1[nH]c(CO)c2CO |  | 3.4 | 274000 | 138 |  |  | 8510 | 1150 | LC50 (NCI-H460 [5]): 11700 nM
CCOC(=O)c1[nH]c2c(c1COC(C)=O)C(=O)C(N1CC1)=CC2=O |  | 91.2 | 722000 | 37.1 |  |  | 2400 | 170 | CC50 (NCI-H460 [5]): 603 nM
CC1=C(N2CC2)C(=O)c2c([nH]c3c2CCC3O)C1=O (stereo not given) |  | 11.2 | 147000 | 10 |  |  | 18200 | 21.4 | LC50 (NCI-H460 [5]): 851 nM

Compound | Activity (B16 [1]) [%] | Activity (Nucleic Acid) [%] | Ratio [2] | GI50 (NCI-H460 [3]) [nM] | Activity (B16 [4]) [%] | Activity (B16 [6]) [%] | LC50 [7] [nM] | TGI (NCI-H460 [8]) [nM] | further results
CCOC(=O)c1[nH]c2c(c1CO)C(=O)C(N1CC1)=C(C)C2=O |  | 5.6 | 403000 | 10 |  |  | 2040 | 10.2 | CC50 (NCI-H460 [5]): 87.1 nM
CC(=O)OC1CCc2c1[nH]c1c2C(=O)C(N2CC2)=C(C)C1=O (stereo not given) |  | 21 | 65500 |  |  |  |  |  | 
CC1=C(N2CC2)C(=O)c2[nH]c(C)c(C)c2C1=O | 22 |  |  |  | >50 | >50 |  |  | 
CC(=O)OC1CCc2c3c(n(C)c21)C(=O)C(N1CC1)=C(C)C3=O (stereo not given) |  | 1.4 | 30000 |  |  |  |  |  | 
CC1=C(N2CC2)C(=O)c2[nH]c3c(c2C1=O)CCC3O (stereo not given) | 75 | 10 | 142000 | 10 |  | 45 | 72400 | 107 | 
CC1=C(N2CC2)C(=O)c2c(CO)c(CO)n(C)c2C1=O |  | 0 | 32600 |  |  |  |  |  | 
CC(=O)OC1CCc2c3c(n(C(C)=O)c21)C(=O)C=C(N1CC1)C3=O (stereo not given) |  | 14 | 705000 |  |  |  |  |  | 
CC(=O)OC1CCc2c1[nH]c1c2C(=O)C(C)=C(N2CC2)C1=O (stereo not given) |  | 44 | 160000 | 112 |  |  | 21400 | 676 | LC50 (NCI-H460 [5]): 1230 nM
CC(=O)OC1CCc2c3c(n(C(C)=O)c21)C(=O)C(N1CC1)=CC3=O (stereo not given) | 50 | 12 | 234000 |  | >50 | >50 |  |  | 
CC(=O)OC1CCc2c1[nH]c1c2C(=O)C=C(N2CC2)C1=O (stereo not given) |  | 29 | 802000 |  |  | >50 |  |  | 
CC1=C(N2CC2)C(=O)c2[nH]c(CO)c(C)c2C1=O | 61 |  |  |  | 37 | 34 |  |  | 
O=C1C=C(N2CC2)C(=O)c2c1[nH]c(CO)c2CO | >50 | 16.7 | 587000 |  | >50 | >50 |  |  | 
CC(=O)OC1CCc2c1[nH]c1c2C(=O)C(N2CC2)=CC1=O (stereo not given) |  | 34 | 651000 |  |  |  |  |  | 
CC(=O)OC1CCc2c3c(n(C(C)=O)c21)C(=O)C(N1CC1)=C(C)C3=O (stereo not given) | 37 | 9 | 56200 | 83.2 | 15 | 15 | 25100 | 437 | LC50 (NCI-H460 [5]): 5010 nM
CC1=C(N2CC2)C(=O)c2c(c3c(n2C)C(O)CC3)C1=O (stereo not given) |  | 0.3 | 85500 | 1260 |  |  | 100000 | 7590 | LC50 (NCI-H460 [5]): 50100 nM
